# Data taken from PMC4467585 (Journal of Thoracic Oncology, 2015).
# Read-outs that look alike come from different tables or passages of the source.
# Assays:
# ALK [1] = conditions: cellular level; cited from earlier work
# ALK [2] = conditions: more potent; cited from earlier work
# ALK [3] = conditions: enzyme-based assays; cited from earlier work
# IGF-1R = conditions: enzyme panel; cited from earlier work
# ALK-rearranged NSCLC [4] = type: in vivo, human; conditions: for Duration of response to ceritinib: previously treated with alectinib
# Summary of the method: (§1)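 Investigators assessed response by RECIST v1.1 using CT or MRI at baseline, then day 1 of every odd cycle (−3 to +14 days), excluding cycle 1 day 1. NSCLC patients also had brain MRI or head CT. Oral test compound was given once daily in 21-day cycles. Expansion patients were pooled with escalation patients at the same dose. ORR was reported with exact Clopper–Pearson 95% CI; data cutoff July 4, 2014.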
# [5] = system: EML4-ALK xenograft models of NSCLC; conditions: including those exhibiting crizotinib resistance; cited from earlier work
# [6] = Phase I study: DLTs, MTD and adverse events; type: in vivo, human; conditions: for Dose-limiting toxicity: one patient
# Summary of the method: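 Adult Japanese patients with ALK-rearranged advanced tumors, progressed on standard therapy. Oral test compound: single dose in a 3-day PK run-in, then once daily in continuous 21-day cycles, 300–750 mg. Cohorts of 3–6 escalated by Bayesian logistic regression model with overdose control (<25% posterior DLT probability in ≥33–≤100% interval). DLTs assessed over cycle 1 including run-in; AEs graded CTCAE v4.03; data cutoff July 4, 2014.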
# InsR = conditions: enzyme panel; cited from earlier work
# c-MET = conditions: unlike crizotinib; cited from earlier work
# [7] = ASCEND-1; cited from earlier work
# [8] = ASCEND-1, cited from earlier work
# [9] = Phase I study: single- and multiple-dose plasma pharmacokinetics; type: in vivo, human
# STK22D = conditions: enzyme panel; cited from earlier work
# ALK-rearranged tumors = test: Phase I study: tumor response, all patients incl. IMT; type: in vivo, human; conditions: 11 of 20, 300 to 750 mg
# Summary of the method: as §1
# ALK-rearranged NSCLC [10] = conditions: ASCEND-1, cited from earlier work; for PFS: 750 mg once daily
# [11] = system: alectinib-resistant tumor; conditions: patient who had progressed on alectinib; cited from earlier work
# [12] = cited from earlier work
# [13] = PK run-in, ln(parameter) = exponent × ln(dose) + constant, 300 to 750 mg
compound,measurement,setting,value
"Cc1cc(Nc2ncc(Cl)c(Nc3ccccc3S(=O)(=O)C(C)C)n2)c(OC(C)C)cc1C1CCNCC1 [Ceritinib, 5-chloro-N2-(2-isopropoxy-5-methyl-4-(piperidin-4-yl)phenyl)-N4-(2-(isopropylsulfonyl)phenyl)pyrimidine-2,4-diamine]",IC50,ALK [1],[…]
same,Potency compared with crizotinib in inhibiting ALK,ALK [2],20 fold
same,IC50,IGF-1R,8 nM
same,"Partial response, patients",ALK-rearranged NSCLC [4]; ALKi-naive NSCLC patients,two of four
same,"Partial response, patients",ALK-rearranged NSCLC [4]; alectinib-pretreated NSCLC patients,two of four
same,"Partial response, patients",ALK-rearranged NSCLC [4]; crizotinib-pretreated NSCLC patients,five of nine
same,PR among patients previously treated with ALK inhibitors,ALK-rearranged NSCLC [4]; eight of 15 NSCLC patients,53%
same,Patients with a reduction in the size of target lesions,ALK-rearranged NSCLC [4]; of the 16 evaluable NSCLC patients,15 patients
same,Disease control rate,"ALK-rearranged NSCLC [4]; patients with NSCLC across all dose groups, 13 of 19",68%
same,Antitumor activity in xenograft models,[5],marked antitumor activity
same,Dose-limiting toxicity,[6]; 600 mg once daily,grade 3 lipase increase
same,Dose-limiting toxicity,[6]; 750 mg once daily,grade 3 drug-induced liver injury
same,Posterior probability of DLT rate being in the excessive toxicity interval (≥33% to ≤100%),"[6]; 750-mg once-daily dose, BLRM",7.3%
same,Maximum-tolerated dose (MTD),"[6]; Japanese patients with ALK-rearranged tumors, oral",750 mg once daily
same,Adverse event: diarrhea,"[6]; all patients, 300 to 750 mg",75%
same,Adverse event: nausea,"[6]; all patients, 300 to 750 mg",95%
same,Adverse event: vomiting,"[6]; all patients, 300 to 750 mg",75%
same,Patients with at least one dose interruption due to AEs,"[6]; all patients, 11 patients",55%
same,Patients with at least one dose reduction due to AEs,"[6]; all patients, nine patients",45%
same,Patients reporting grade 3/4 AEs,"[6]; all patients, sixteen patients",80%
same,Patients reporting grade 3/4 AEs suspected to be drug related,"[6]; all patients, ten patients",50%
same,Grade 3/4 increased ALT suspected to be drug related,"[6]; all patients, two patients",10%
same,Patients in whom AEs led to discontinuation,"[6]; all patients, two patients",10%
same,IC50,InsR,7 nM
same,Inhibition of the kinase activity of c-MET,c-MET,did not inhibit
same,Increase in exposure in Asian patients compared with non-Asian patients,[7],< 30%
same,Incidence of drug-related grade 3/4 AEs,[8],49%
same,Maximum-tolerated dose (MTD),[8]; oral,750 mg once daily
same,"Exponent of power model, AUC0–24 versus dose",[9]; [13],1.04
same,"Exponent of power model, Cmax versus dose",[9]; [13],0.909
same,half-life,"[9]; human, plasma, oral",1320 to 1980 min
same,Tmax,"[9]; human, plasma, oral, Median Tmax, across the tested doses and profile days",2 to 7 h
same,Exposure numerically higher compared with Asian patients in ASCEND-1,[9]; n = 3,< 30%
same,IC50,STK22D,23 nM
same,Overall response rate,ALK-rearranged tumors,55%
same,PFS,ALK-rearranged NSCLC [10]; ALK inhibitor naive (n = 83),18.4 months
same,PFS,ALK-rearranged NSCLC [10]; previously treated with crizotinib (n = 163),6.9 months
same,ORR,ALK-rearranged NSCLC [10]; ALK inhibitor naive,72.3%
same,ORR,ALK-rearranged NSCLC [10]; all patients (n = 246),61.8%
same,ORR,ALK-rearranged NSCLC [10]; previously treated with crizotinib,56.4%
C[C@@H](Oc1cc(-c2cnn(C3CCNCC3)c2)cnc1N)c1c(Cl)ccc(F)c1Cl [Crizotinib],"Gastrointestinal AEs (including nausea, diarrhea, and vomiting)",[12],39–56%
